hiPSC survival: enhancers of human iPSC single-cell survival. hiPSC single-cell survival, ATPlite luminescence; 100% = ROCK inhibitor wells, 0% = DMSO. survival enhancement, % at 20 µM. 360,000 compounds, 0.044% hits. AID 602274; in the data active means survival enhancement above about 18%;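 further: cells exposed to compounds for 16 hours before the ATP read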
SKN-1 inh: C. elegans SKN-1 inhibition; AID 624304; C. elegans VP596 Pgst-4::GFP/RFP ratio, acrylamide-induced, 24 h; inhibition, % at 21.8 µM; 360,000 compounds, 0.49% hits;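 active means interference check ratio from 0.5 to 1.5 plus GFP to RFP signal ratio inhibition reaching or exceeding a fixed threshold, cut at about 30% in these data, passing the limit was not always enough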
FAS-TE inh: inhibitors of human fatty acid synthase thioesterase domain. P49327. recombinant FAS-TE, OMFH fluorogenic substrate, fluorescence endpoint. inhibition, % at 15 µM. 360,000 compounds, 0.67% hits;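 active means compounds whose normalised, plate-corrected inhibition of enzyme fluorescence in the single-dose primary screen is 50% or more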;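 further: 0% = DMSO with enzyme and 100% = substrate without enzyme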
MT1-MMP act inh: MT1-MMP (human) activation inhibition. HT1080 RFP-PRO-GFP cells, GFP/RFP ratio fluorescence, overnight; percent of plate control window, DMSO zero. GFP/RFP ratio change, % at 20 µM. 360,000 compounds, 0.061% hits. AID 651647;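 active means GFP/RFP ratio change of at least 30% with cell ATP level not reduced by more than half and red fluorescence within 50% of control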
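Assay system: HT1080 RFP-PRO-GFP cells | Dosing: 20 µM single dose, 1% DMSO | Incubation: Cells overnight before dosing, compound overnight, 37 °C, 5% CO2 | Evaluation: GFP/RFP fluorescence ratio | Control set: DMSO-only wells and HT1080 RFP-L50D-GFP cell wells as references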
DAGLB inhibitor: diacylglycerol lipase beta (human) inhibition. HEK293T DAGLB membrane lysate, EnzChek fluorogenic substrate. inhibition, % at 5.17 µM. 340,000 compounds, 0.059% hits. AID 504411; in the data active means inhibition above about 34%;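 further: 0% = enzyme with vehicle and 100% = wells lacking enzyme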
Starred values were filed as active, the others as inactive; · = not tested or not shown. A selection: hits, their analogues and other compounds. The true share with any hit is near 1.3%.

SMILES	hiPSC survival	SKN-1 inh	FAS-TE inh	MT1-MMP act inh	DAGLB inhibitor
O=[N+]([O-])c1ccc2cn(-c3ccccc3)nc2c1	1	57*	4	2	1
Cc1cccc(C)c1NC(=O)C(C1CC1)n1c(-c2ccc(C(F)(F)F)cc2)nc2ccccc21 (centres undefined)	·	11	·	-7	·
Cc1c(C(=O)Nc2nccs2)oc2ccc(F)cc12	-4	17	-1	-5	0
Cc1nc(-c2cccs2)sc1C(=O)O	0	0	-7	-4	0
Cc1ccc(-c2nn(-c3ccccc3)cc2CSC(=N)N)cc1	-4	43*	-234	-3	0
CC(=O)Nc1ccc(NC(=O)C2Cc3c(-c4cccc(F)c4)ccnc3O2)cc1 (centres undefined)	4	37*	-1	1	·
O=C(NCc1nc2ccccc2[nH]1)C1=C[C@H](C2CCCCC2)C[C@H](OCc2ccc(CO)cc2)O1	-2	39*	5	-8	0
COc1ccc(N2C(=O)C3ON(C4SC(=S)N(C)C4(C)C)C(c4ccc([N+](=O)[O-])cc4)C3C2=O)cc1 (centres undefined)	6	26	45	1	-1
CC(C)CNC(=O)C1C(=O)Nc2ccccc2C(=O)N1C(C)(C)C (centres undefined)	·	-11	·	-6	·
Cc1ccc(C)c(NC(=O)CN(C)C(=O)c2cc([N+](=O)[O-])ccc2N2CCOCC2)c1	0	11	20	-1	1
Cc1cccc([C@@H]2[C@@H]3C(=O)N(Cc4ccccc4)C(=O)[C@@H]3[C@]3(Cc4ccc(Cl)cc4)C(=O)N(c4ccc(Br)cc4)C(=O)N23)c1	-2	17	90*	4	-7
CCCc1cc(-c2nc(-c3ccc(Cl)cc3)cs2)ccn1	4	56*	47	0	-15
Cc1cccc(CS(=O)(=O)c2nnc([C@H](Cc3ccccc3)NC(=O)OC(C)(C)C)o2)c1	0	5	57*	2	5
Clc1ccc(N=c2ssnc2Cl)cc1	1	92*	-4	-1	1
Cc1ccc2nc(Cl)c3nnnn3c2c1	30*	-3	27	-20	-4
COc1ccc([C@H]2C[C@@H](O)C[C@@H](CCn3cc(-c4ccccc4)nn3)O2)cc1	0	10	-13	6	·
COC(=O)/C=C1\S/C(=N\N=C\CC(=O)OC)NC1=O	0	37*	-6	-1	3
CCN(CC)c1ccc(/C=c2\sc3nc4ccccc4n3c2=O)c(O)c1	-1	45*	-7	-50	-15
COC(=O)C1=C(C(=O)OC)[C@@H]2N(Cc3ccccc3)c3ccccc3[C@@]23C[C@@H](C(=O)OC)N(C(=O)c2ccc(Br)cc2)C3=N1	-1	3	84*	-12	1
CSc1ccccc1C(=O)NCCOc1cccc(C)c1	0	40*	-2	-4	0
CCc1ccc(O)c(N=Cc2ccccc2O)c1	-1	10	-6	-39	0
C=CC[n+]1ccc(/C=C2\C=Cc3cc(C)ccc3N2CC)c2ccccc21	-3	38*	-4	61*	10
Cc1ccc(/C=C/c2nnc(-c3ccccc3)o2)cc1	2	0	7	-2	-22
Cc1cc2cc(CNC(=O)c3ccco3)ccc2n1C	-1	49*	-9	22	1
O=C(Nc1ccc(C2CC2(Cl)Cl)cc1)c1ccccc1Br (centres undefined)	1	47*	23	2	-7
SMILES	hiPSC survival	SKN-1 inh	FAS-TE inh	MT1-MMP act inh	DAGLB inhibitor
O=C(NCc1ccc(F)c(F)c1)c1ccc(-c2ccc(F)c(F)c2)c2ccoc12	4	80*	21	-1	·
C=C[C@@H]1c2ccccc2N(S(=O)(=O)c2ccc(C)cc2)[C@H](c2ccc(C(=O)OC)cc2)C1(C#N)C#N	-1	6	47	4	0
CN1/C(=C\C(=O)c2cccnc2)C(C)(C)c2ccccc21	2	6	-4	-2	0
C=CCNc1ncnc2c1ncn2[C@H]1CN(C2CCCC2)C[C@@H](CO)O1	4	14	-5	3	·
COCCCNC(=O)c1cc(S(=O)(=O)N2CCC3(CC2)OCCO3)ccc1F	2	18	-6	-1	1
CCCCN1C(=O)C(CC(=O)NCCc2ccccn2)CC(C(=O)N2CCCCCC2)=C1C (centres undefined)	0	-10	-1	7	·
O=C1C2C(C(=O)N1Cc1cccnc1)C1C=CC2C12CC2 (centres undefined)	-2	41*	-3	-2	-1
CCc1ccc(-c2nc(-c3ccncc3)no2)cc1	-3	48*	-4	1	-12
CCOC(=O)C(=O)/C(=C\N(C)C)c1onc(-c2c(F)cccc2Cl)c1C(=O)OC	20*	-17	-3	5	0
CC(=O)c1c(C)oc2ccc(N(C(C)=O)S(=O)(=O)c3cccc([N+](=O)[O-])c3)cc12	2	-1	34	-1	7
c1ccc(Nc2nc(-c3cccnc3)cs2)nc1	-2	15	-7	-5	3
Cc1ccc(F)c(S(=O)(=O)NC(=O)C2(C)CCN2C(=O)CCc2ccccc2)c1 (centres undefined)	3	11	-11	-1	·
O=C(/C=C/c1ccc(Cl)cc1Cl)Nc1ccc(CN2CCOCC2)cc1	-1	47*	23	-1	-1
C[C@@]12C(=O)N(Cc3ccccc3)CC(=O)N1[C@H]1c3ccccc3OC[C@@H]1[C@@H]2c1ccccc1	-4	-18	25	-3	-5
C(=C1c2ccccc2-c2ccccc21)c1ccccn1	1	52*	30	2	-5
O=C1CC(NNC(=O)c2ccc(Br)cc2)C(=O)N1 (centres undefined)	1	43*	-6	2	-2
c1ccc(CSc2nnc(-c3cccs3)o2)cc1	0	61*	6	4	-12
CCc1sc(N(C(=O)Cc2ccccc2)c2ccccc2F)nc1-c1ccc(C)cc1	0	4	29	-8	-2
COc1cc(-c2nc(-c3ccc(Br)o3)no2)cc(OC)c1OC	-1	5	4	7	-12
O=C(CSc1nc(=O)n2ccccc2n1)NC1CCCCC1	2	13	-4	0	7
COc1ccc(Nc2ccc(OC)cc2)cc1	-1	47	6	38*	·
Cc1ccccc1CNC(=O)c1csc([C@H]2C[C@H](O)[C@@H](CO)O2)n1	-1	7	-5	3	·
CCCCNc1cc(=O)oc2ccccc12	-2	30*	-2	2	0
O=C(CN1C(=O)CCS(=O)(=O)c2ccccc21)NCc1ccccc1	3	37*	-7	3	-1
COc1ccc(C2=C(c3ccccc3)OC(OC)c3cc(F)ccc32)cn1 (centres undefined)	0	-2	24	4	·
c1ccc(CNc2ncnc3c2cnn3-c2ccccc2)cc1	-3	-17	-1	11	-4
CC=CCn1c(SCc2ccccc2)nc2c1c(=O)[nH]c(=O)n2C	2	-15	-8	0	·
